Measurements published in publication PMC7245055 (Chemical biology & drug design, 2019).
In brackets after ≈: the same amount, converted by molar mass. Entries after “also recorded” stand apart in the source; their conditions may differ.

Assays:
[1] = Thermodynamic turbidimetric aqueous solubility assay; format: physicochemical; settings: for aqueous solubility (in words): turbidity at 620 nm in H2O; for solubility: pure water with 1% DMSO, 37 °C, water, kinetic from dmso stock
In short: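 DMSO solutions of test compound were serially diluted from 40 mM to 0.1 mM. Each was diluted 2 μL into ~198 μL pure water and shaken on a rotary shaker at 37 °C for 1–2 h to reach equilibrium solubility. Turbidity was measured as absorbance at 620 nm. Triplicate wells, reported as means ± SD.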

[2] = test system: INS-1 β-cells; assay: INS-1 β-cell viability against tunicamycin; format: cell-based, rat; settings: INS-1 cells, Tm
In short: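 Rat INS-1 cells in RPMI 1640 with 10% FBS were seeded at 5 × 10^3 cells/well and held 24 h at 37 °C. Test compound was added as ten 2-fold serial titration points, then tunicamycin at 0.15 μg/mL final, for 72 h co-treatment. Viability was read as CellTiter-Glo luminescence (ATP) after 10 min. Maximum activity is % rescue, with Tm alone set as 0% and DMSO without Tm as 100%. EC50 was derived by curve fitting. Run in triplicate.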

[3] = test system: INS-1 β cells; assay: INS-1 cell viability against thapsigargin; format: cell-based, rat; settings: TG 18 nM, 72 h, CellTiter-Glo
In short: (§1)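 INS-1 cells were plated in RPMI 1640 with 10% FBS at 5 × 10^3 cells/well and held 24 h at 37 °C. Test compound was pin-transferred, then stressor was added in medium: TG 18 nM or BFA 0.2 μg/mL. After 72 h the medium was removed and CellTiter-Glo (intracellular ATP) added; luminescence was read after 10 min. DMSO without stressor was normalized as 1. Data are means of 3 replicate wells, with 3 independent experiments.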

[4] = test system: INS-1 β cells; assay: INS-1 cell viability against brefeldin A; format: cell-based, rat; settings: BFA 0.2 μg/mL, 72 h, CellTiter-Glo
In short: as §1

[5] = test system: INS-1 β-cells; settings: cited from earlier work

Row | SMILES | aqueous solubility (in words) [1] | β-cell protective activity (in words) [2] | other results
1 | Cc1c(Cl)cccc1C(=O)NCC(=O)NCc1ccc(C(F)(F)F)cc1 [Compound 5g, 3-Chloro-2-methyl-N-(2-oxo-2-((4-(trifluoromethyl)benzyl)amino)ethyl)benzamide] | improved water solubility compare to 1 | – | –
2 | Cc1c(Cl)cccc1C(=O)NC(Cc1ccc(O)cc1)C(=O)NCc1ccc(C(F)(F)F)cc1 (stereo not shown) [Compound 5q, 3-Chloro-N-(3-(4-hydroxyphenyl)-1-oxo-1-((4-(trifluoromethyl)benzyl)amino)propan-2-yl)-2-methylbenzamide] | – | significantly less or not active | –
3 | O=C(CNC(=O)c1cccc(O)c1)NCc1ccc(C(F)(F)F)cc1 [Compound 5m, 3-Hydroxy-N-(2-oxo-2-((4-(trifluoromethyl)benzyl)amino)ethyl)benzamide] | – | – | reduction in viability of INS-1 cells treated with TG [3]: significantly reversed; reduction in viability of INS-1 cells treated with BFA [4]: significantly reversed
4 | COc1cc(CNC(=O)CNC(=O)c2cccc(Cl)c2C)ccc1O [Compound 5h, 3-Chloro-N-(2-((4-hydroxy-3-methoxybenzyl)amino)-2-oxoethyl)-2-methylbenzamide] | improved water solubility compare to 1 | – | –
5 | Cc1c(Cl)cccc1C(=O)NC(C)C(=O)NCc1ccc(C(F)(F)F)cc1 (stereo not shown) [Compound 5p, 3-Chloro-2-methyl-N-(1-oxo-1-((4-(trifluoromethyl)benzyl)amino)propan-2-yl)benzamide] | – | significantly less or not active | –
6 | COc1cc(C(=O)NCC(=O)NCc2ccc(C(F)(F)F)cc2)ccc1O [Compound 5o, 4-hydroxy-3-methoxy-N-(2-oxo-2-((4-(trifluoromethyl)benzyl)amino)ethyl)benzamide] | – | significantly compromised activity | –
7 | Cc1ccc(C)c(NC(=O)c2nnn(-c3cccc(Cl)c3C)c2C)c1 [Compound 1, 1-(3-chloro-2-methylphenyl)-N-(2,5-dimethylphenyl)-5-methyl-1H-1,2,3-triazole-4-carboxamide, reference compound] | poor aqueous solubility; also recorded: limited aqueous solubility; also recorded: aqueous insolubility | – | concentration at which β cell protective activity is exhibited ([5]; narrow range of doses): 5~10 μM; maximal activity ([5]; protection of β cells against ER stress): 97%
8 | Cc1c(Cl)cccc1C(=O)NCC(=O)NCCc1ccc(O)cc1 [Compound 5f, 3-Chloro-N-(2-((4-hydroxyphenethyl)amino)-2-oxoethyl)-2-methylbenzamide] | – | – | solubility [1]: ~200 µM (≈ 69.4 µg/mL)
9 | COc1cc(CNC(=O)CNC(=O)c2cccc(O)c2)ccc1O [Compound 5n, 3-Hydroxy-N-(2-((4-hydroxy-3-methoxybenzyl)amino)-2-oxoethyl)benzamide] | – | significantly compromised activity | –
10 | Cc1ccc(C)c(CNC(=O)CNC(=O)c2cccc(Cl)c2C)c1 [Compound 5a, 3-Chloro-N-(2-((2,5-dimethylbenzyl)amino)-2-oxoethyl)-2-methylbenzamide] | – | – | solubility [1]: ~75 µM (≈ 25.9 µg/mL)
